Activity calls are given as the source filed them. The rule behind the calls is not given here.
How the values were obtained:
Mus musculus [1] = test: In vivo antagonist activity at D2 receptor in ip dosed Swiss albino mouse assessed as inhibition of apomorphine-induced climbing behaviour administered 10 mins prior to apomophine injection measured after 20 mins; assay type: functional
Procedure, shortened: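 Male Swiss albino mice, 5-6 per dose, in metal-bar cages. Compound i.p. was followed 10 min later by apomorphine 3 mg/kg i.p. Climbing time (2–4 paws on the wall) was measured for 2 min starting 20 min after apomorphine. ID50 is the dose inhibiting climbing by 50%.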

Mus musculus [2] = test: In vivo partial agonist activity at 5HT1A receptor in CD-1 mouse assessed as change in body temperature at 5 mg/kg, ip measured after 30 mins (reference value: -0.1 degC); assay type: functional, organism-based
Procedure, shortened: (§1)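 Male CD-1 mice, 7-9 per dose, compound suspended in 1% aqueous Tween 80 and given i.p. at 10 ml/kg. Rectal temperature was taken by thermometer 30, 60, 90 and 120 min after dosing. Change (Δt) is expressed against basal temperature measured at the start. Mean ± SEM, one-way ANOVA with Bonferroni test.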

Mus musculus [3] = test: In vivo partial agonist activity at 5HT1A receptor in CD-1 mouse assessed as change in body temperature at 10 mg/kg, ip administered 15 mins after 5HT1A receptor antagonist WAY100635 injection measured after 30 mins (reference value: -0.1 degC); assay type: functional, organism-based
Procedure, shortened: (§2)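 Male CD-1 mice, 7-9 per dose. WAY 100635 (0.3 mg/kg) was given 15 min before the compound i.p. Rectal temperature was recorded 30 and 60 min after the compound, as the change from basal temperature.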

Mus musculus [4] = test: In vivo partial agonist activity at 5HT1A receptor in CD-1 mouse assessed as change in body temperature at 5 mg/kg, ip measured after 60 mins (reference value: -0.1 degC); assay type: functional, organism-based; procedure, shortened: as §1
Mus musculus [5] = test: In vivo partial agonist activity at 5HT1A receptor in CD-1 mouse assessed as change in body temperature at 10 mg/kg, ip administered 15 mins after 5HT1A receptor antagonist WAY100635 injection measured after 60 mins (reference value: -0.1 degC); assay type: functional, organism-based; procedure, shortened: as §2
Mus musculus [6] = test: In vivo partial agonist activity at 5HT1A receptor in CD-1 mouse assessed as change in body temperature at 10 mg/kg, ip measured after 90 mins (reference value: -0.1 degC); assay type: functional, organism-based; procedure, shortened: as §1
Mus musculus [7] = test: In vivo partial agonist activity at 5HT1A receptor in CD-1 mouse assessed as change in body temperature at 5 mg/kg, ip measured after 120 mins (reference value: -0.1 degC); assay type: functional, organism-based; procedure, shortened: as §1
Mus musculus [8] = test: In vivo partial agonist activity at 5HT1A receptor in CD-1 mouse assessed as change in body temperature at 10 mg/kg, ip measured after 120 mins (reference value: -0.1 degC); assay type: functional, organism-based
Procedure, shortened: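 Male CD-1 mice, 7-9 per dose, dosed i.p. Rectal temperature was recorded at 30, 60, 90 and 120 min. Results are the change from basal temperature taken at the start of the experiment.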

Mus musculus [9] = test: In vivo agonist activity at 5HT2A receptor in Swiss albino mouse assessed as induction of head twitch response at 5 to 40 mg/kg, ip; assay type: functional, organism-based
Mus musculus [10] = test: Antipsychotic activity in CD-1 mouse assessed as inhibition of D-amphetamine-induced hyperlocomotor activity at 0.156 to 0.625 mg/kg, ip; assay type: functional, organism-based
Procedure, shortened: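 Male CD-1 mice, 8-10 per dose. d-Amphetamine was given s.c. 30 min pretest; test compound i.p. 60 min pretest in 1% Tween 80. After 30 min habituation in the activity monitor, ambulation crossings were counted for 1 h, recorded every 5 min.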

Mus musculus [11] = test: Anti-depressant like activity in Swiss albino mouse assessed as shortening of immobility time at 2.5 mg/kg, ip by forced swim test; assay type: functional
Procedure, shortened: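 Forced swim test in male Swiss albino mice, 7-9 per dose. Compound was given i.p. in 1% Tween 80 at 10 ml/kg, 60 min pretest. Mice swam for 6 min in a cylinder with 6 cm of water at 23-25 °C. Immobility was scored over the last 4 min. Analysis was one-way ANOVA with Bonferroni.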

Mus musculus [12] = test: Toxicity in Swiss albino mouse assessed as stimulation of spontaneous locomotor activity at 2.5 to 5 mg/kg, ip measured during 2-6 mins session; assay type: organism-based; conditions: in vivo
Procedure, shortened: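 Male Swiss albino mice, 8-10 per dose, received compound i.p. 60 min before testing. Each mouse was placed individually in a cage on an infrared activity monitor. Channel crossings (ambulation) were counted from 2 to 6 min, matching the forced swim test observation window.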

Mus musculus [13] = test: Toxicity in ip dosed CD-1 mouse assessed as minimum dose required for induction of catalepsy by bar test; assay type: organism-based; conditions: in vivo
Procedure, shortened: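 Male CD-1 mice, 10 per group, given compound i.p. (1% Tween 80 suspension). Forelimbs were placed on a horizontal rod 4 cm high at 30, 60 and 120 min. Catalepsy was scored up to 3 (≥60 s on bar). Minimum cataleptogenic dose is the lowest dose giving a mean score ≥1 at any of those times.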

## COc1ccccc1N1CCN(CCCCN2C(=O)NC3(CCCc4ccccc43)C2=O)CC1 (stereo not drawn)
Mus musculus [1]
  ED50: 37.9 mg/kg
Mus musculus [2]
  deltaT: -0.8 °C
Mus musculus [3]
  deltaT: -1.1 °C
Mus musculus [4]
  deltaT: -0.7 °C
Mus musculus [5]
  deltaT: -1 °C
Mus musculus [6]
  deltaT: -1.3 °C
Mus musculus [7]
  deltaT: -0.6 °C
Mus musculus [8]
  deltaT: -1.2 °C
Mus musculus [9]
  Activity: inactive
Mus musculus [10]
  inhibition: Active
Mus musculus [11]
  inhibition in vivo at 2.5 mg/kg: 37%
Mus musculus [12]
  Activity: Non-toxic
Mus musculus [13]
  Activity: 30 mg/kg

From ChEMBL document CHEMBL3588770, “Novel spirohydantoin derivative as a potent multireceptor-active antipsychotic and antidepressant agent” (Bioorg Med Chem, 2015)
